Data taken from ChEMBL document CHEMBL1126150, “New kappa-receptor agonists based upon a 2-[(alkylamino)methyl]piperidine nucleus” (J Med Chem, 1992).

Columns and labels:
Mus musculus = assay: Antinociceptive activity was determined using the mouse acetylcholine-induced abdominal constriction test followed by subcutaneous administration; assay type: functional; details: Abdomen, sc
In short: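 Mice received each compound by subcutaneous injection and were scored in the acetylcholine-induced abdominal constriction test. An ED50 in mg/kg was determined for each compound.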

[1] = target: T1, Kappa-type opioid receptor (Homo sapiens, UniProt P41145); assay: Opioid receptor kappa 1 agonist potency in vitro using rabbit vas deferens(LVD) preparation; assay type: functional, Oryctolagus cuniculus; details: target entry is the homologue from another species
T1 sequence (P41145 whole entry): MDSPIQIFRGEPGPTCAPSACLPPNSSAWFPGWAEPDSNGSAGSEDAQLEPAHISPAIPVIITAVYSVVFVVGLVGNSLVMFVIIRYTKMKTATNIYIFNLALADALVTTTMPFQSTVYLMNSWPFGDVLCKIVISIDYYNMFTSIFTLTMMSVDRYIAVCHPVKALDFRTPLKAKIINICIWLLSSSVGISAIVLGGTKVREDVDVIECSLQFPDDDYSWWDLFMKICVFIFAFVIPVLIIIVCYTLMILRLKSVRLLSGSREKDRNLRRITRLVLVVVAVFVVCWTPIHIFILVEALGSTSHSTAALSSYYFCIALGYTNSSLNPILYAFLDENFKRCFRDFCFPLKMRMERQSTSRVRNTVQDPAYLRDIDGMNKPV
In short: (§1)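 Isolated rabbit vas deferens (LVD) was used as an in vitro kappa-agonist bioassay. Potency is given as an IC50 in nM, the mean of two independent determinations, with individual values typically within ±10% of the mean. Compounds were tested as racemates.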

[2] = target: T1, Kappa-type opioid receptor; assay: Opioid receptor kappa agonist potency in vitro using rabbit vas deferens(LVD) preparation; assay type: functional, Oryctolagus cuniculus; details: target entry is the homologue from another species; in short: as §1
[3] = target: T1, Kappa-type opioid receptor; assay: Kappa-opioid receptor agonist potency in vitro using rabbit vas deferens(LVD) preparation; assay type: functional, Oryctolagus cuniculus; details: target entry is the homologue from another species; in short: as §1
[4] = target: Kappa-type opioid receptor (Cavia porcellus) (UniProt P41144); assay: pKa value was measured against kOpioid receptor kappa 1
Kappa-type opioid receptor (Cavia porcellus), sequence (P41144 whole entry): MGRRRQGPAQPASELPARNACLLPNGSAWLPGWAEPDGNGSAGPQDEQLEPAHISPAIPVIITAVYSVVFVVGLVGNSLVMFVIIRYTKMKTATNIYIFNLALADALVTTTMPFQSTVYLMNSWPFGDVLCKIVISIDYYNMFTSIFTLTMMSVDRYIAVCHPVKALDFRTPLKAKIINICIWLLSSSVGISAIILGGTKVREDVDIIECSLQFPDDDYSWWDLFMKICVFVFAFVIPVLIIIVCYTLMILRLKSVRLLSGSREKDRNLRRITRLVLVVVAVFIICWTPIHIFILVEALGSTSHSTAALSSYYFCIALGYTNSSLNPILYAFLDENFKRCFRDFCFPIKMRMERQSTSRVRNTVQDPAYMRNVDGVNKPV
In short: (§2)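 pKa was found by titration of the compound at a sample concentration of 0.002 M in 10% methanol-water solvent.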

[5] = target: Kappa-type opioid receptor (Cavia porcellus) (UniProt P41144); assay: pKa value was measured against opioid receptor kappa; in short: as §2
[6] = target: Kappa-type opioid receptor (Cavia porcellus) (UniProt P41144); assay: pKa value was measured against Opioid receptor kappa 1; in short: as §2

Compound | ED50 (Mus musculus) | also measured
O=C1CCN(CC2CCCCN2C(=O)Cc2ccc(Cl)c(Cl)c2)CC1 (stereo unspecified) | > 10 mg/kg | 
C=CCC1(CN2CCCC2)CCCCN1C(=O)Cc1ccc(Cl)c(Cl)c1 (stereo unspecified) | 2.4 mg/kg | 
N#C/C=C1/CCN(CC2CCCCN2C(=O)Cc2ccc(Cl)c(Cl)c2)C1 (stereo unspecified) | 0.19 mg/kg | IC50 [1]: 0.12 nM
COC(=O)/C=C1\CCN(CC2CCCCN2C(=O)Cc2ccc(Cl)c(Cl)c2)C1 (stereo unspecified) | 6.6 mg/kg | 
NC(=O)[C@@H]1CCN(C(=O)Cc2ccc(Cl)c(Cl)c2)[C@H](CN2CCCC2)C1 | > 10 mg/kg | 
O=C(Cc1ccc(Cl)c(Cl)c1)N1[C@@H](CO)CCC[C@H]1CN1CCCC1 |  | IC50 [2]: 2200 nM
O=C(Cc1ccc(Cl)c(Cl)c1)N1CCCCC1CN1CCCC1 (stereo unspecified) | 0.03 mg/kg | IC50 [3]: 11 nM; pKa [4]: 9
O=C(Cc1ccc(Cl)c(Cl)c1)N1CCCCC1CN1CC=CCC1 (stereo unspecified) | 0.009 mg/kg | 
O=C(Cc1ccc(Cl)c(Cl)c1)N1CCC2(CC1CN1CCCC1)OCCO2 (stereo unspecified) | 0.001 mg/kg | 
CN(C)CC1CCCCN1C(=O)Cc1ccc(Cl)c(Cl)c1 (stereo unspecified) | 0.064 mg/kg | IC50 [1]: 102 nM
O=C(Cc1ccc(Cl)c(Cl)c1)N1CCCCC1CN1CCC2(CC1)OCCO2 (stereo unspecified) | > 10 mg/kg | 
O=C(Cc1ccc(Cl)c(Cl)c1)N1CC[C@@H](O)C[C@H]1CN1CCCC1 | 0.27 mg/kg | IC50 [1]: 120 nM
COC(=O)/C=C1/CCN(CC2CCCCN2C(=O)Cc2ccc(Cl)c(Cl)c2)C1 (stereo unspecified) | 0.07 mg/kg | 
O=C1CC[C@@H](CN2CCCC2)N(C(=O)Cc2ccc(Cl)c(Cl)c2)C1 | 0.91 mg/kg | 
C=C1CCN(CC2CCCCN2C(=O)Cc2ccc(Cl)c(Cl)c2)CC1 (stereo unspecified) |  | IC50 [1]: 550 nM
O=C(Cc1ccc(Cl)c(Cl)c1)N1CCCCC1CN1CCC(O)C1 (stereo unspecified) | 0.01 mg/kg | pKa [5]: 8.1
O=C(Cc1ccc(Cl)c(Cl)c1)N1CCCCC1CN1CCCCC1 (stereo unspecified) | 0.24 mg/kg | 
O=C1CCCN(C(=O)Cc2ccc(Cl)c(Cl)c2)C1CN1CCCC1 (stereo unspecified) | 3.4 mg/kg | 

Compound | ED50 (Mus musculus) | also measured
COC(=O)[C@@H]1CCN(C(=O)Cc2ccc(Cl)c(Cl)c2)[C@H](CN2CCCC2)C1 | > 10 mg/kg | 
C[C@H]1CCC[C@@H](CN2CCCC2)N1C(=O)Cc1ccc(Cl)c(Cl)c1 | 0.034 mg/kg | 
O=C(Cc1ccc(Cl)c(Cl)c1)N1CCC[C@H](O)[C@H]1CN1CCCC1 | 3.6 mg/kg | 
C=C1CCCN(C(=O)Cc2ccc(Cl)c(Cl)c2)C1CN1CCCC1 (stereo unspecified) | 0.11 mg/kg | 
O=C(Cc1ccc(Cl)c(Cl)c1)N1CCC2(CC1CN1CCCC1)SCCS2 (stereo unspecified) | 0.025 mg/kg | 
O=C(Cc1ccc(Cl)c(Cl)c1)N1CCCCC1CN1CC=CC1 (stereo unspecified) | 0.04 mg/kg | IC50 [1]: 3.5 nM
O=C(Cc1ccc(Cl)c(Cl)c1)N1CCC[C@@H](O)[C@H]1CN1CCCC1 | 1.7 mg/kg | 
O=C(Cc1ccc(Cl)c(Cl)c1)N1CC[C@H](O)C[C@H]1CN1CCCC1 | 1.4 mg/kg | 
O=C1CCN(CC2CCCCN2C(=O)Cc2ccc(Cl)c(Cl)c2)C1 (stereo unspecified) | 0.06 mg/kg | pKa [6]: 5.3; IC50 [1]: 0.2 nM
C[C@@H]1CCC[C@@H](CN2CCCC2)N1C(=O)Cc1ccc(Cl)c(Cl)c1 | 0.4 mg/kg | 
O=C(Cc1ccc(Cl)c(Cl)c1)N1CC2(CC[C@H]1CN1CCCC1)OCCO2 | 1.1 mg/kg | 
COC(=O)C1=CCCN(CC2CCCCN2C(=O)Cc2ccc(Cl)c(Cl)c2)C1 (stereo unspecified) | 0.41 mg/kg | 
O=C(Cc1ccc(Cl)c(Cl)c1)N1CCCCC1CN1CCCO1 (stereo unspecified) | 0.38 mg/kg | 
COC(=O)[C@@H]1CCC[C@@H](CN2CCCC2)N1C(=O)Cc1ccc(Cl)c(Cl)c1 | 0.43 mg/kg | 
C=C1CCN(CC2CCCCN2C(=O)Cc2ccc(Cl)c(Cl)c2)C1 (stereo unspecified) | 0.05 mg/kg | pKa [5]: 7.7
O=C1CCN(C(=O)Cc2ccc(Cl)c(Cl)c2)C(CN2CCCC2)C1 (stereo unspecified) | 0.018 mg/kg | 
N#C/C=C1\CCN(CC2CCCCN2C(=O)Cc2ccc(Cl)c(Cl)c2)C1 (stereo unspecified) | > 10 mg/kg | IC50 [1]: 690 nM
